Screening results from PubChem.
In the library only some 1.5% were active in any assay of this set; here they are far more common.
EBI2 block: EBI2 receptor antagonists, beta-arrestin recruitment, primary screen, cell-based, luminescence, 7a,25-OHC stimulation, uHTS. G-protein coupled receptor 183 (Homo sapiens), P32249. 7a,25-OHC stimulated. 360,000 tested, 0.81% active. inhibition, % at 5 µM. AID 651636, 2012; in the data active = inhibition above about 38%;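 also: enzyme fragment complementation signal reports receptor beta-arrestin coupling in cells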
CXCR6 block: CXCR6 receptor inhibitors, primary screen, cell-based, beta-arrestin, luminescence, CHO-K1 PathHunter, 1536-well | inhibition, % at 20 µM | 360,000 tested, 0.36% active | AID 602244, 2012; in the data active = inhibition above about 34%, passing the limit was not always enough;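 also: antagonist mode with CXCL16 agonist at 10 nM final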
APJ antagonist: antagonists of human apelin receptor APJ, primary screen, CHO-K1 cells, beta-arrestin complementation, luminescence; inhibition, % at 20 µM; 330,000 tested, 0.32% active;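 active = inhibition above about 40% at 20 µM, limit read from the data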;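 also: cells challenged with 10 nM apelin-13 agonist together with compound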
CCR6 antagonist: CCR6 receptor antagonists, primary screen, cell-based, CHO-K1, luminescence, beta-arrestin, uHTS; inhibition, % at 20 µM; 340,000 tested, 0.49% active; C-C chemokine receptor type 6 (Homo sapiens), P51684; CHO-K1 CCR6 PathHunter beta-arrestin, CCL20-stimulated;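 active = compounds whose inhibition of the agonist-driven luminescence signal at 20 µM reaches about 50%, limit read from the data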;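 also: cells stimulated with CCL20 at 14 nM final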
Target sequence (P51684 whole entry, looked up): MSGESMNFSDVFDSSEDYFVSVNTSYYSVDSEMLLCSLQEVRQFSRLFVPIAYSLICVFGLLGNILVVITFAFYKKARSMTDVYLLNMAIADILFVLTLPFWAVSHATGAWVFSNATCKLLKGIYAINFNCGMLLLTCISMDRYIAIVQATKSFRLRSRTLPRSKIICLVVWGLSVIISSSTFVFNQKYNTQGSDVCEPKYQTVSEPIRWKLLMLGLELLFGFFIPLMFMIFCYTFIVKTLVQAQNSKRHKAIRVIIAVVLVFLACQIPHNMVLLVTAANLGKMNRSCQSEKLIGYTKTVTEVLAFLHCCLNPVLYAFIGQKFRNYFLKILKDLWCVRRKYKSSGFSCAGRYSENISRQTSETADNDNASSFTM
APJ agonist: agonists of human apelin receptor APJ, primary screen, CHO-K1 cells, PathHunter beta-arrestin, luminescence. 0% DMSO wells, 100% apelin. 330,000 tested, 0.11% active. P35414. activation, % at 20 µM;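 active = activation more than six SD over the plate average, tested at 20 µM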
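Test system: CHO-K1 APJ beta-arrestin complementation cell line | Compound: Single test compound dose, 20 µM final, 1% DMSO | Incubation: Compound 90 min 25 °C, reagent 1 h | Measured by: beta-gal luminescence | Read-out basis: APJ–arrestin association signal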
APJ antag confirm: APJ antagonists blocking beta-arrestin recruitment, confirmation, cell-based, luminescence, single concentration, uHTS hits; 950 tested, 66% active; antagonist mode; shares compounds with APJ antagonist; inhibition, % at 20 µM; in the data active = inhibition above about 50%
Each line names hits and unclear results; the compound was inactive in the other large screens (follow-up assays come after a bar, where shown).

O=C(C1CCCCC1)N1CCCn2c1nc1ccccc12	none
CS(=O)(=O)/C(C#N)=C/c1c(-c2ccccc2)nc2n1CCS2	none
CCCCOc1ccc(C(=O)N/C(=C/C=C/c2ccccc2)C(=O)NCCO)cc1	APJ antagonist 43.4 | APJ antag confirm inactive
COc1cc(NS(=O)(=O)c2ccc(NC(=S)NC(=O)C3CCCC3)cc2)nc(OC)n1	APJ antagonist 50.3 | APJ antag confirm 87.3
O=C(Cn1cc([N+](=O)[O-])cn1)Nc1ccn(Cc2c(F)c(F)cc(F)c2F)n1	none
Nc1nnc(SCC(=O)Nc2ccc(Cl)c(C(=O)O)c2)s1	APJ antagonist 45.5 | APJ antag confirm inactive
CCOc1cc(/C=C2\SC(=S)N(NS(=O)(=O)c3ccc(C)cc3)C2=O)ccc1O	APJ antagonist 41 | APJ antag confirm 88
Cc1nnsc1C(=O)NNc1ccc(C(C)(C)C)cc1	APJ antagonist 59.1 | APJ antag confirm 146.4
CCOc1ccc(NC(=S)N(CCc2c(C)[nH]c3ccccc23)Cc2cccnc2)cc1	none
O=C1c2cccc(O)c2C(=O)c2c(O)cc(CO)cc21	none (no result: EBI2 block, CXCR6 block)
N#CC(C#N)=CC1=C2OC(c3ccccc3)=CC(c3ccccc3)=C2CCC1	APJ antagonist 40.7 | APJ antag confirm 58.8
O=C(Cn1nc(-c2ccccc2)ccc1=O)NCC1COCCO1 (stereo not drawn)	none
Cc1ccccc1-n1c(Cn2c(=O)sc3ccccc32)nnc1SCC(=O)N1CCOCC1	APJ antagonist 52.0 | APJ antag confirm inactive
Cc1ccc2c(c1Br)/C(=N/N1C(=O)c3ccccc3C1=O)C(=O)N2	none
O=C(COC(=O)c1ccco1)NCC1CCCCC1	none
COC(=O)[C@@H]1C[C@@]2(O)[C@H](O)[C@H](O)[C@H](O)C[C@H]2N1CC(c1ccccc1)c1ccccc1	none
CN1C(=O)N(CC(=O)Nc2ccc(C(F)(F)F)cc2)C(=O)C12CCCCC2	none
O=C(NCCc1cnc[nH]1)c1cccs1	APJ antagonist 43 | APJ antag confirm inactive
C#CCN1C(=O)C(O)(CC(=O)c2ccc(OC)c(OC)c2)c2ccccc21 (stereo not drawn)	none
CC(C)(C)SCCNC(=O)/C=C/c1cccc([N+](=O)[O-])c1	none
Cc1ccc(NCC(=O)c2ccccc2)cc1Cl	CXCR6 block 49.2, APJ antagonist 94.2, CCR6 antagonist 73.0 | APJ antag confirm 100.6
CCCCCCCc1ccc(C2NC(=S)NC3=C2C(=O)c2ccccc23)cc1 (stereo not drawn)	APJ antagonist 56.2 (no result: EBI2 block, CXCR6 block) | APJ antag confirm inactive
O=[N+]([O-])c1c(NCCCO)cc(Sc2nc3ccccc3s2)c2nonc12	EBI2 block 49.1, CXCR6 block 96.8, APJ antagonist 75.6, CCR6 antagonist 114.7 | APJ antag confirm 117.4
CC(C)OC(=O)CSc1nnc(-c2ccc(Cl)cc2)n1N	none
Cn1c(N)c(C(=O)COC(=O)c2ccccc2C(F)(F)F)c(=O)n(C)c1=O	none
O=[N+]([O-])c1cccc(N/N=C/c2cc([N+](=O)[O-])ccc2O)c1	APJ antagonist 46.5 | APJ antag confirm inactive
COc1ccc(CN2CCN(C(=O)c3ccc(S(=O)(=O)N4CCCCCC4)cc3)CC2)cc1	none
O=C(c1ccco1)N1CCN(C(=O)C2(S(=O)(=O)c3ccc(Cl)cc3)CC2)CC1	APJ antagonist 40.6 | APJ antag confirm inactive
Cc1ccc(OCC(=O)N2CCCCCCC2)cc1	none
CC1=NN(c2ccc(C)cc2)C(=O)/C1=C/c1ccc(-c2cc([N+](=O)[O-])ccc2O)o1	CXCR6 block 41.5, APJ antagonist 46.7, CCR6 antagonist 72.5 | APJ antag confirm 92.5
O=C1c2cccc3c(Nc4ccccc4Cl)c([N+](=O)[O-])cc(c23)C(=O)N1CCO	CXCR6 block 40, APJ antagonist 53, CCR6 antagonist 65 | APJ antag confirm 84
